Compound activity: PubChem BioAssay, several laboratories
The list is not random: actives were taken first. Their share in the collection is about 1.5%.
CASP6 VEID inh: human caspase-6 inhibitors, primary screen, biochemical, VEID-R110 fluorescence, single point, set 2 | purified caspase-6, Z-VEID-R110 cleavage fluorescence | 350,000 tested, 0.53% active | P55212 | inhibition, % at 12.5 µM;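 active means mean inhibition across replicates at least about 35%, with every replicate also reaching that limit, limit read from the data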;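 further: 0% = median of neutral control wells and 100% = no fluorescence left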
Target sequence (P55212 24-179 limits assumed): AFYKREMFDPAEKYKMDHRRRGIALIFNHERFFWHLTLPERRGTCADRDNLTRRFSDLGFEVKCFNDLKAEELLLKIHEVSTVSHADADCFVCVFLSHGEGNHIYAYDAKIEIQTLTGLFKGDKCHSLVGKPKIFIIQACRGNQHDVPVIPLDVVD
Target sequence (P55212 194-293 limits assumed): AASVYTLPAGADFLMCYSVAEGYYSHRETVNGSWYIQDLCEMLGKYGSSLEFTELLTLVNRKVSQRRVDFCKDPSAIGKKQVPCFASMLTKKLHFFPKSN
NSD2 HMT inh: NSD2 histone methyltransferase inhibitors, primary screen, biochemical, AlphaScreen, single concentration, set 2. 310,000 tested, 0.54% active. inhibition, % at 12.5 µM. Histone-lysine N-methyltransferase NSD2 (Homo sapiens), O96028. NSD2 peptide methylation, 120 min
DNMT1 block: human DNMT1 methyltransferase inhibitors, primary screen, biochemical, molecular beacon, fluorescence, HinP1I cleavage, uHTS | inhibition (reported as % activation of signal), % at 10 µM | 360,000 tested, 0.83% active | AID 588458, 2011
HCV NS3 hel inh: inhibitors of HCV NS3 helicase, primary screen, biochemical, Cy5 molecular beacon fluorescence; inhibition, % at 10.9 µM; NS3 helicase DNA unwinding; 290,000 tested, 0.56% active; AID 1800, 2009;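 active means inhibition above the mean of all tested compounds plus 3 SD, set per campaign, cut at about 35% in these data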;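 further: 0% = DMSO wells and 100% = thioflavine S control wells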
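System: NS3 helicase fragment of HCV / Schedule: 1 h at 25 °C / Control set: DMSO alone as 0% and 110 µM thioflavine S as 100% / Reagent: Cy5/quencher beacon DNA duplex and ATP to start / Technique: Cy5 fluorescence / Replication: singlicate / Evaluation: % inhibition of end-to-start signal ratio versus controls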
NS3 hel confirm: HCV NS3 helicase inhibitors, retest, confirmation, biochemical, Cy5 molecular beacon fluorescence, triplicate; 1,600 tested, 31% active; shares compounds with HCV NS3 hel inh; NS3 helicase DNA unwinding; inhibition, % at 10.9 µM;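 active means inhibition above the mean of all tested compounds plus 3 SD, cutoff set per campaign, cut at about 36% in these data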
FID counter trip: compounds displacing fluorescent DNA intercalator, artefact control for HCV NS3 helicase inhibitor project, biochemical, FID fluorescence, triplicate | shares compounds with HCV NS3 hel inh | DNA fluorescent intercalator displacement | inhibition, % at 7.9 µM | 1,600 tested, 4% active | AID 1945, 2009; in the data active means inhibition above about 37%;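 further: 0% = vehicle and 100% = reference compound; higher means more displacement of ethidium bromide from the DNA hairpin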
FID counter DR: compounds displacing fluorescent intercalator from DNA, dose response, counter-screen for HCV NS3 helicase inhibitor project, biochemical, fluorescence. shares compounds with HCV NS3 hel inh. fluorescent intercalator displacement from DNA. IC50, µM. 120 tested, under 10 active. AID 2172, 2009; call rule not given here
DNMT1 interf DR: spectral interference with molecular beacon fluorescence, dose response, artefact control for DNMT1 inhibitor project, biochemical, fluorescent molecular beacon; spectral interference counter-screen; 200 tested, under 10 active; shares compounds with DNMT1 block; AID 602382, 2012; IC50, µM; call rule not given here
DNMT1 inh conf: DNMT1 methyltransferase inhibitor retest, confirmation, biochemical, molecular beacon, fluorescence, single concentration; DNMT1 molecular beacon HinP1I cleavage; 2,300 tested, 8% active; AID 602385, 2012; inhibition, % at 10 µM; shares compounds with DNMT1 block;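 active means average inhibition of at least 30% in the single-concentration confirmation test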
Beacon interf: counter-screen for DNMT1 inhibitors: spectral interference. shares compounds with DNMT1 block. DNMT1 molecular beacon spectral interference counterscreen, fluorescence 485/520. activation (fluorescence interference), % at 10 µM. 2,300 tested, 1% active;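 active means activation of at least 30% at 10 µM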;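 further: DNMT1 catalytic domain with a HinP1I cleavage step and a FAM/dabcyl DNA beacon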
The depositor's hits bear a star. Unless noted, no stated cut-off is given here; in the data, active means inhibition above about 50%; inactive means the rest.

Results for CCC(=O)Nc1ccc2c(c1)OC[C@H](C)N(CCC(F)(F)F)C[C@H](C)[C@@H](OC)CN(C)C2=O ?
CASP6 VEID inh: -1

What do the screens show for `O=C(c1ccccc1)c1cccc(C(=O)c2ccccc2)c1`?
NSD2 HMT inh: -6; DNMT1 block: -6

What do the screens show for `Cc1nn(-c2ccccc2)c2nc(-c3ccco3)cc(C(=O)O)c12`?
NSD2 HMT inh: 24; DNMT1 block: 61*; HCV NS3 hel inh: 42*; NS3 hel confirm: 67*; FID counter trip: -9; DNMT1 inh conf: 2; Beacon interf: -1

Results for C[C@@H]1CN([C@H](C)CO)C(=O)c2cccc(NS(C)(=O)=O)c2O[C@@H]1CN(C)C(=O)Nc1ccc(F)cc1 ?
CASP6 VEID inh: 1

How did CCOC(=O)C1=C(c2ccccc2)N=c2s/c(=C\c3ccco3)c(=O)n2C1c1cccs1 (stereo not drawn) do in these assays?
NSD2 HMT inh: -3; DNMT1 block: 58*; HCV NS3 hel inh: 48*; NS3 hel confirm: 24; FID counter trip: -2; DNMT1 inh conf: 9; Beacon interf: 5

Results for Nc1nc(-c2cc(O)ccc2[N+](=O)[O-])cc(-c2ccccc2)c1[N+](=O)[O-] ?
CASP6 VEID inh: 47*; NSD2 HMT inh: -1; DNMT1 block: 60*; HCV NS3 hel inh: 96*; NS3 hel confirm: 19; FID counter trip: 45*; DNMT1 inh conf: 5; Beacon interf: -6

Results for COc1ccc(C(=O)CSc2nnc(-c3cccs3)n2-c2ccccc2)cc1 ?
NSD2 HMT inh: -3; DNMT1 block: 42; HCV NS3 hel inh: -5

What do the screens show for `CCc1ccc(-c2nc(NC(=O)c3ccc(OCC(=O)Nc4ccc(F)cc4)c(OC)c3)sc2C)cc1`?
CASP6 VEID inh: -1; NSD2 HMT inh: 0; DNMT1 block: 61*; HCV NS3 hel inh: 0; DNMT1 inh conf: 0; Beacon interf: 1

What do the screens show for `O=C(N[C@H]1CC[C@@H](CCNS(=O)(=O)c2ccc(F)cc2)O[C@H]1CO)c1cccc(F)c1`?
CASP6 VEID inh: -3

What do the screens show for `Cc1cccc(N=C2NC(=O)/C(=C/C=C/c3ccco3)S2)c1C`?
NSD2 HMT inh: 14; DNMT1 block: 94*; HCV NS3 hel inh: 45*; NS3 hel confirm: 88*; FID counter trip: 34; FID counter DR: >79; DNMT1 inh conf: 10; Beacon interf: 3

How did COc1ccc(CCn2c(O)cc3nn(-c4nc5ccccc5s4)c(=O)c-3c2C)cc1 do in these assays?
CASP6 VEID inh: 0; NSD2 HMT inh: 3; DNMT1 block: 79*; HCV NS3 hel inh: 46*; NS3 hel confirm: 78*; FID counter trip: -17; DNMT1 inh conf: 11; Beacon interf: 44*

How did O=C(OCCCc1cc2ccccc2c(=O)o1)c1ccc2c(c1)OCO2 do in these assays?
CASP6 VEID inh: -5; DNMT1 block: 3

What do the screens show for `O=C(CSc1nc2scc(-c3ccco3)c2c(=O)n1-c1ccccc1)NCC1CCCO1` (stereo not drawn)?
NSD2 HMT inh: 0; DNMT1 block: 93*; HCV NS3 hel inh: 86*; NS3 hel confirm: 15; FID counter trip: -45; DNMT1 inh conf: 0; Beacon interf: -3

Results for O=C1NN(c2ccccc2)C(=O)/C1=C/c1ccc(Sc2cccc3ccccc23)o1 ?
NSD2 HMT inh: 9; DNMT1 block: 66*; HCV NS3 hel inh: 53*; NS3 hel confirm: 75*; FID counter trip: 17; FID counter DR: >79; DNMT1 interf DR: >99; DNMT1 inh conf: 69*; Beacon interf: -2

Results for O=C(O)c1cc(-c2ccco2)nn1-c1cccc(Cl)c1 ?
CASP6 VEID inh: 46*; NSD2 HMT inh: 29; DNMT1 block: 105*; HCV NS3 hel inh: 48*; NS3 hel confirm: 32; FID counter trip: 0; DNMT1 inh conf: 7; Beacon interf: -2

Results for CCC(=O)Nc1ccc2nc3c(=O)[nH]c(=S)[nH]c3nc2c1 ?
CASP6 VEID inh: 1; NSD2 HMT inh: 9; DNMT1 block: 55*; HCV NS3 hel inh: 39*; NS3 hel confirm: -21; FID counter trip: 5; DNMT1 inh conf: 4; Beacon interf: 3

What do the screens show for `C[C@@H]1CN([C@@H](C)CO)S(=O)(=O)c2ccc(/C=C/c3ccccc3)cc2O[C@@H]1CN(C)C(=O)NC1CCCC1`?
CASP6 VEID inh: 1

What do the screens show for `COc1ccc(S(=O)(=O)/N=C2/NC(=O)/C(=C/c3ccco3)S2)cc1`?
CASP6 VEID inh: 62*; NSD2 HMT inh: 26; DNMT1 block: 64*; HCV NS3 hel inh: 37*; NS3 hel confirm: 78*; FID counter trip: -2; FID counter DR: >79; DNMT1 inh conf: 0; Beacon interf: -1

Results for Cc1ccc(S(=O)(=O)Nc2cccc3c2O[C@H](CN(C)Cc2ccc4c(c2)OCO4)[C@@H](C)CN([C@H](C)CO)C3=O)cc1 ?
CASP6 VEID inh: 4

What do the screens show for `Cc1cc2oc(=O)cc(-c3cc4ccccc4o3)c2cc1O`?
CASP6 VEID inh: 4; NSD2 HMT inh: 8; DNMT1 block: 81*; HCV NS3 hel inh: 39*; NS3 hel confirm: -4; FID counter trip: 6; DNMT1 inh conf: 1; Beacon interf: 1

What do the screens show for `O=C(O)CN1C(=O)/C(=C\c2cc(Br)ccc2OCc2ccc(Cl)cc2)SC1=S`?
CASP6 VEID inh: 77*; NSD2 HMT inh: 19; DNMT1 block: 61*; HCV NS3 hel inh: 39*; NS3 hel confirm: 67*; FID counter trip: 59*; DNMT1 interf DR: >99; DNMT1 inh conf: 56*; Beacon interf: -9
